Laboratory results as given in ChEMBL document CHEMBL1932971, “Synthesis of uriedo and thiouriedo derivatives of peptide conjugated heterocycles - A new class of promising antimicrobials” (2012).
In brackets after ≈: the same amount, converted by molar mass. Numbered stars: 1 amine (or outer) side, 2 acyl side, 3 side chain; on linkers, the order of the positions; unused ones are H or OH. Peptide text beside a SMILES is read from it. * marks the point of attachment. Piperazinyl(4-(2,3-Cl2Ph)) = Clc1cccc(N2CCN(*)CC2)c1Cl; Thiocarbamoyl(N-4-ClPh) = S=C(Nc1ccc(Cl)cc1)*; Thiocarbamoyl(4-MeOPh) = COc1ccc(NC(=S)*)cc1; X1 = Fc1ccc2c(C3CCN(*)CC3)noc2c1; NH(2-F-phenyl) = Fc1ccccc1N*; CO = O=C([*:1])[*:2]; OcHex = C1CCC(O*)CC1

Key:
Format in all cases: functional
[1] = tested on: Escherichia coli; test: Antibacterial activity against Escherichia coli at 30 ug/ml after 24 hrs by agar well diffusion method; conditions: read-out: DIZ
Summary of the method: (§1)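 Agar well diffusion. Inocula were grown in nutrient broth at 37 °C for 24 h, then subcultured in nutrient broth at room temperature. Compounds were made as a 1 mg/mL DMSO stock and diluted to 30 µg/mL final. Nutrient agar plates were spread-inoculated and 6 mm wells each got 0.1 mL. Controls were amoxicillin (reference) and DMSO (negative). Incubation was 24 h at 37 °C. Inhibition zone was measured in mm as the mean of three determinations.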

[2] = tested on: Xanthomonas oryzae; test: Antibacterial activity against Xanthomonas oryzae at 30 ug/ml after 24 hrs by agar well diffusion method; conditions: read-out: DIZ
[3] = tested on: Klebsiella pneumoniae; test: Antibacterial activity against Klebsiella pneumoniae at 30 ug/ml after 24 hrs by agar well diffusion method; conditions: read-out: DIZ; summary of the method: as §1
[4] = tested on: Staphylococcus aureus; test: Antibacterial activity against coagulase-positive Staphylococcus aureus at 30 ug/ml after 24 hrs by agar well diffusion method; conditions: read-out: DIZ; summary of the method: as §1
[5] = tested on: Aspergillus niger; test: Antifungal activity against Aspergillus niger at 30 ug/ml after 72 hrs by agar well diffusion method; conditions: read-out: DIZ
Summary of the method: (§2)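 Fungal well diffusion. Inocula were subcultured in nutrient broth for one day, then spread on solidified medium. Compounds were made as a 1 mg/mL DMSO stock and diluted to 30 µg/mL final. Each 6 mm well got 0.1 mL. Controls were bavistin (reference) and DMSO (negative). Plates stood for 3 days at room temperature. Inhibition zone was measured in mm as the mean of three determinations.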

[6] = tested on: Aspergillus flavus; test: Antifungal activity against Aspergillus flavus at 30 ug/ml after 72 hrs by agar well diffusion method; conditions: read-out: DIZ; summary of the method: as §2
[7] = tested on: Fusarium oxysporum; test: Antifungal activity against Fusarium oxysporum at 30 ug/ml after 72 hrs by agar well diffusion method; conditions: read-out: DIZ; summary of the method: as §2
[8] = tested on: Aspergillus niger; test: Antifungal activity against Aspergillus niger after 72 hrs by microdilution method
[9] = tested on: Aspergillus flavus; test: Antifungal activity against Aspergillus flavus after 72 hrs by microdilution method
[10] = tested on: Fusarium oxysporum; test: Antifungal activity against Fusarium oxysporum after 72 hrs by microdilution method
[11] = tested on: Aspergillus niger; test: Ratio of bavistin MIC to compound MIC for Aspergillus niger after 72 hrs by microdilution method
[12] = tested on: Aspergillus flavus; test: Ratio of bavistin MIC to compound MIC for Aspergillus flavus after 72 hrs by microdilution method
[13] = tested on: Fusarium oxysporum; test: Ratio of bavistin MIC to compound MIC for Fusarium oxysporum after 72 hrs by microdilution method

Row | SMILES | zone of inhibition at 30 µg/mL [1] | zone of inhibition at 30 µg/mL [2] | zone of inhibition at 30 µg/mL [3] | zone of inhibition at 30 µg/mL [4] | zone of inhibition at 30 µg/mL [5] | zone of inhibition at 30 µg/mL [6] | zone of inhibition at 30 µg/mL [7] | MIC [8] | MIC [9] | MIC [10] | Ratio [11] | Ratio [12] | Ratio [13]
1 | CC(C)[C@H](NC(=O)CNC(=O)[C@@H]1CCCN1C(=O)[C@H](Cc1ccccc1)NC(=O)CNC(=O)[C@H](CCC(=O)OC1CCCCC1)NC(=O)CNC(=O)Nc1ccccc1F)C(=O)NCC(=O)N[C@H](C(=O)N1CCC[C@H]1C(=O)NCC(=O)N[C@H](C(=O)NCC(=O)N[C@H](C(=O)N1CCC[C@H]1C(=O)NCC(=O)N[C@H](C(=O)NCC(=O)N[C@H](C(=O)N1CCC[C@H]1C(=O)NCC(=O)N[C@@H](Cc1ccccc1)C(=O)NCC(=O)N[C@@H](Cc1ccccc1)C(=O)N1CCC[C@H]1C(=O)NCC(=O)N[C@@H](Cc1ccccc1)C(=O)NCC(=O)N[C@@H](Cc1ccccc1)C(=O)N1CCC[C@H]1C(=O)N1CCC(c2noc3cc(F)ccc23)CC1)C(C)C)C(C)C)C(C)C)C(C)C)C(C)C ({NH(2-F-phenyl)-CO}-GE(OcHex)GFPGVGVPGVGVPGVGVPGFGFPGFGFP-X1) | 24 mm | 21 mm | 22 mm | 22 mm | 46 mm | 43 mm | 44 mm | 1.25 mg/L (≈ 0.395 µM) | 1.25 mg/L (≈ 0.395 µM) | 1.5 mg/L (≈ 0.474 µM) | 10 | 10 | 10
2 | COc1ccc(NC(=S)NCC(=O)N[C@@H](CCC(=O)OC2CCCCC2)C(=O)NCC(=O)N[C@@H](Cc2ccccc2)C(=O)N2CCC[C@H]2C(=O)NCC(=O)N[C@H](C(=O)NCC(=O)N[C@H](C(=O)N2CCC[C@H]2C(=O)NCC(=O)N[C@H](C(=O)NCC(=O)N[C@@H](Cc2ccccc2)C(=O)N2CCC[C@H]2C(=O)NCC(=O)N[C@@H](Cc2ccccc2)C(=O)NCC(=O)N[C@@H](Cc2ccccc2)C(=O)N2CCC[C@H]2C(=O)NCC(=O)N[C@H](C(=O)NCC(=O)N[C@H](C(=O)N2CCC[C@H]2C(=O)NCC(=O)N[C@H](C(=O)NCC(=O)N[C@@H](Cc2ccccc2)C(=O)N2CCC[C@H]2C(=O)N2CCN(c3cccc(Cl)c3Cl)CC2)C(C)C)C(C)C)C(C)C)C(C)C)C(C)C)C(C)C)cc1 ({Thiocarbamoyl(4-MeOPh)}-GE(OcHex)GFPGVGVPGVGFPGFGFPGVGVPGVGFP-{Piperazinyl(4-(2,3-Cl2Ph))}) | 15 mm | 13 mm | 15 mm | 14 mm | 42 mm | 37 mm | 38 mm | 2.75 mg/L (≈ 0.858 µM) | 2.75 mg/L (≈ 0.858 µM) | 3.25 mg/L (≈ 1.01 µM) | 10 | 10 | 10
3 | CC(C)[C@H](NC(=O)CNC(=O)[C@@H]1CCCN1C(=O)[C@H](Cc1ccccc1)NC(=O)CNC(=O)[C@H](CCC(=O)OC1CCCCC1)NC(=O)CNC(=S)Nc1ccc(Cl)cc1)C(=O)NCC(=O)N[C@H](C(=O)N1CCC[C@H]1C(=O)NCC(=O)N[C@H](C(=O)NCC(=O)N[C@H](C(=O)N1CCC[C@H]1C(=O)NCC(=O)N[C@H](C(=O)NCC(=O)N[C@H](C(=O)N1CCC[C@H]1C(=O)NCC(=O)N[C@@H](Cc1ccccc1)C(=O)NCC(=O)N[C@@H](Cc1ccccc1)C(=O)N1CCC[C@H]1C(=O)NCC(=O)N[C@@H](Cc1ccccc1)C(=O)NCC(=O)N[C@@H](Cc1ccccc1)C(=O)N1CCC[C@H]1C(=O)N1CCC(c2noc3cc(F)ccc23)CC1)C(C)C)C(C)C)C(C)C)C(C)C)C(C)C ({Thiocarbamoyl(N-4-ClPh)}-GE(OcHex)GFPGVGVPGVGVPGVGVPGFGFPGFGFP-X1) | 21 mm | 17 mm | 19 mm | 17 mm | 45 mm | 40 mm | 41 mm | 1.75 mg/L (≈ 0.547 µM) | 1.75 mg/L (≈ 0.547 µM) | 2.5 mg/L (≈ 0.781 µM) | 10 | 10 | 10
